First the molecules themselves.
B1: Osa-1-4 twister ribozyme (parent)
chain: CCGCCUAACACUGCCAAUGCCGGUCCCAAGCCCGGAUAAAAGUGGAGGGGGCGG

Variants of B1 are the subject of the series. The series is described as follows: self-cleavage, relative activity (ratio to wild type); higher = more cleavage; co-transcriptional. Put shortly:
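The 48 positions downstream of the cleavage site in a DNA template for a 54-nucleotide Oryza sativa twister ribozyme carried 97 % wild-type base and 1 % of each other base. After in vitro transcription (2 h, 37 °C) with co-transcriptional self-cleavage, the RNA was reverse-transcribed with a template-switching oligonucleotide, PCR-amplified and deep-sequenced. Relative activity is the fraction cleaved, judged by reads with or without upstream sequence and normalised to wild type.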
As for C9U G23C, the self-cleavage amounted to 0.03.

As for C9U G23A, the self-cleavage was 0.12.

As for A10C G22A, the self-cleavage turned out to be 0.05.

Turning to A10C G22U, the self-cleavage amounted to 0.03.

As for A10C G22C, the self-cleavage worked out at 0.02.

For the variant A10G C9U, the self-cleavage came out at 0.77.

Turning to A10G C9G, the self-cleavage amounted to 0.41.

Regarding A10G C9A, the self-cleavage came to 0.57.

Regarding A10C C25G, the self-cleavage is 0.01.

A10C C25A: the self-cleavage turned out to be 0.03.

Take A10C C25U: the self-cleavage came out at 0.04.

Regarding A10C A40G, the self-cleavage was 0.04.

Take A10C A40C: the self-cleavage came to 0.03.

On to A10C A40U, for which the self-cleavage was 0.03.

Take A10G: the self-cleavage is 0.91.

With A10C, the self-cleavage amounted to 0.12.

As to A10G G35C, the self-cleavage is 0.13.

Regarding A10G G35A, the self-cleavage was determined as 0.41.

With A10G G35U, the self-cleavage came out at 0.4.

Take A10C U18A: the self-cleavage stood at 0.08.

A10C U18G: the self-cleavage was 0.24.

For A10C U18C, the self-cleavage was found to be 0.07.

For C9U G13U, the self-cleavage was 0.01.

For the variant C9U G13C, the self-cleavage was 0.01.

In the case of C9U G13A, the self-cleavage was 0.04.

On to A10C G48C, for which the self-cleavage turned out to be 0.02.

With A10C G48U, the self-cleavage is 0.02.

Consider A10C G48A, for which the self-cleavage is 0.02.

As for A10G A29G, the self-cleavage was found to be 0.09.

Consider A10G A29U, for which the self-cleavage worked out at 0.07.

With A10G A29C, the self-cleavage is 0.05.

In the case of A10C C27A, the self-cleavage amounted to 0.06.

With A10C C27U, the self-cleavage turned out to be 0.02.

Take A10C C27G: the self-cleavage is 0.02.

As for A10C G35U, the self-cleavage stood at 0.04.

For A10C G35C, the self-cleavage was 0.03.

Regarding A10C G35A, the self-cleavage is 0.07.

For the variant A10C C26A, the self-cleavage amounted to 0.03.

On to A10C C26G, for which the self-cleavage amounted to 0.03.

Take A10C C26U: the self-cleavage worked out at 0.03.

A10C G23A: the self-cleavage was 0.03.

As to A10C G23C, the self-cleavage amounted to 0.01.

Consider A10C G23U, for which the self-cleavage is 0.02.

In the case of A10G A17G, the self-cleavage was found to be 0.64.

For A10G A17U, the self-cleavage amounted to 0.85.

As for A10G A17C, the self-cleavage was determined as 0.44.

A10G C32G: the self-cleavage worked out at 0.15.

Regarding A10G C32U, the self-cleavage amounted to 0.1.

A10G C32A: the self-cleavage was found to be 0.07.

A10G G30C: the self-cleavage stood at 0.07.

With A10G G30A, the self-cleavage was determined as 0.05.

Consider A10G G30U, for which the self-cleavage amounted to 0.05.

For A10G G34U, the self-cleavage was found to be 0.14.

As for A10G G34C, the self-cleavage came to 0.12.

On to A10G G34A, for which the self-cleavage came to 0.24.

Consider A10C A8G, for which the self-cleavage is 0.06.

A10C A8C: the self-cleavage turned out to be 0.15.

Consider A10C A8U, for which the self-cleavage came to 0.04.

Take C9U G35C: the self-cleavage is 0.21.

As to C9U G35U, the self-cleavage was found to be 0.59.

As to C9U G35A, the self-cleavage was 0.53.

As to A10C C11U, the self-cleavage was 0.51.

Consider A10C C11A, for which the self-cleavage is 0.1.

Consider A10C C11G, for which the self-cleavage was 0.04.

For A10C A38C, the self-cleavage amounted to 0.07.

A10C A38G: the self-cleavage was found to be 0.08.

Regarding A10C A38U, the self-cleavage came out at 0.08.

As for C9U G19U, the self-cleavage is 0.08.

For C9U G19A, the self-cleavage is 0.26.

As to C9U G19C, the self-cleavage came out at 0.05.

A10C A17C: the self-cleavage was 0.03.

Consider A10C A17G, for which the self-cleavage is 0.1.

As to A10C A17U, the self-cleavage was found to be 0.08.

With A10C A41C, the self-cleavage is 0.05.

With A10C A41G, the self-cleavage amounted to 0.11.

For A10C A41U, the self-cleavage is 0.06.

For C9U G30U, the self-cleavage stood at 0.02.

Regarding C9U G30C, the self-cleavage came out at 0.03.

As for C9U G30A, the self-cleavage was 0.02.

For A10G C11A, the self-cleavage was 0.38.

As for A10G C11G, the self-cleavage stood at 0.12.

For A10G C11U, the self-cleavage was found to be 0.8.

For A10C C21G, the self-cleavage was 0.01.

Regarding A10C C21A, the self-cleavage is 0.04.

For the variant A10C C21U, the self-cleavage was determined as 0.06.

Regarding A10C G42U, the self-cleavage was 0.01.

As to A10C G42A, the self-cleavage is 0.03.

A10C G42C: the self-cleavage worked out at 0.02.

Regarding C9U U43G, the self-cleavage came to 0.4.

C9U U43A: the self-cleavage was found to be 0.68.

C9U U43C: the self-cleavage was 0.16.

As to A10C A7U, the self-cleavage amounted to 0.06.

On to A10C A7G, for which the self-cleavage was 0.06.

With A10C A7C, the self-cleavage was determined as 0.04.

With C9U, the self-cleavage came to 0.78.

Turning to A10G C20A, the self-cleavage worked out at 0.78.

On to A10G C20G, for which the self-cleavage was found to be 0.09.

Regarding A10G C20U, the self-cleavage is 0.81.

For A10G A38C, the self-cleavage was determined as 0.91.

As to A10G A38U, the self-cleavage was 0.8.

Consider A10G A38G, for which the self-cleavage is 0.88.

As to A10G C15U, the self-cleavage stood at 0.14.

A10G C15G: the self-cleavage came to 0.2.

For the variant A10G C15A, the self-cleavage was 0.17.

With A10G C33G, the self-cleavage was 0.07.

With A10G C33A, the self-cleavage is 0.1.

Consider A10G C33U, for which the self-cleavage is 0.33.

Regarding A10C C15U, the self-cleavage was 0.04.

On to A10C C15G, for which the self-cleavage was 0.04.

With A10C C15A, the self-cleavage stood at 0.08.

In the case of A10C A39U, the self-cleavage stood at 0.05.

In the case of A10C A39G, the self-cleavage amounted to 0.06.

In the case of A10C A39C, the self-cleavage is 0.05.

As for C9U G42U, the self-cleavage worked out at 0.04.

For C9U G42C, the self-cleavage was found to be 0.04.

Consider C9U G42A, for which the self-cleavage worked out at 0.09.

On to A10C A29C, for which the self-cleavage amounted to 0.02.

Regarding A10C A29G, the self-cleavage amounted to 0.03.

In the case of A10C A29U, the self-cleavage is 0.02.

For A10C G50U, the self-cleavage turned out to be 0.04.

In the case of A10C G50A, the self-cleavage worked out at 0.11.

A10C G50C: the self-cleavage turned out to be 0.04.

Take A10C U43A: the self-cleavage is 0.39.

For the variant A10C U43C, the self-cleavage was found to be 0.05.

Regarding A10C U43G, the self-cleavage is 0.64.

As to A10C G13A, the self-cleavage was determined as 0.02.

Turning to A10C G13C, the self-cleavage was determined as 0.02.

As to A10C G13U, the self-cleavage was determined as 0.03.

Turning to A10G C14G, the self-cleavage worked out at 0.16.

Consider A10G C14A, for which the self-cleavage turned out to be 0.11.

Turning to A10G C14U, the self-cleavage is 0.28.

As to A10G G47U, the self-cleavage was 0.12.

As for A10G G47A, the self-cleavage worked out at 0.13.

As to A10G G47C, the self-cleavage was determined as 0.07.

Regarding A10G G45C, the self-cleavage turned out to be 0.06.

Turning to A10G G45A, the self-cleavage is 0.17.

On to A10G G45U, for which the self-cleavage was found to be 0.1.

Turning to A10C U12A, the self-cleavage came out at 0.03.

On to A10C U12G, for which the self-cleavage is 0.04.

Turning to A10C U12C, the self-cleavage worked out at 0.06.

In the case of A10C G53A, the self-cleavage turned out to be 0.11.

In the case of A10C G53U, the self-cleavage is 0.06.

A10C G53C: the self-cleavage was found to be 0.02.

Regarding A10G A36U, the self-cleavage was 0.94.

For the variant A10G A36G, the self-cleavage came out at 0.86.

As to A10G A36C, the self-cleavage was determined as 0.26.

For the variant A10C G34C, the self-cleavage amounted to 0.03.

A10C G34U: the self-cleavage came out at 0.05.

In the case of A10C G34A, the self-cleavage was 0.04.

With A10C G49U, the self-cleavage was 0.02.

A10C G49C: the self-cleavage came to 0.02.

As to A10C G49A, the self-cleavage amounted to 0.02.

For C9G U37C, the self-cleavage worked out at 0.94.

For the variant C9G U37G, the self-cleavage turned out to be 0.92.

For the variant C9G U37A, the self-cleavage stood at 0.76.

In the case of A10G C26A, the self-cleavage was 0.04.

As to A10G C26G, the self-cleavage came to 0.18.

In the case of A10G C26U, the self-cleavage was determined as 0.5.

As for A10C G47C, the self-cleavage was determined as 0.02.

As to A10C G47U, the self-cleavage stood at 0.03.

With A10C G47A, the self-cleavage was determined as 0.02.

Consider A10G G44C, for which the self-cleavage is 0.81.

As to A10G G44A, the self-cleavage was 0.72.

As for A10G G44U, the self-cleavage amounted to 0.87.

For A10C C32U, the self-cleavage stood at 0.02.

With A10C C32G, the self-cleavage amounted to 0.02.

On to A10C C32A, for which the self-cleavage amounted to 0.02.

(Values after the RNAGym collection of RNA variant scans (doi:10.1002/anie.201605470).)
